# Reference: ChEMBL document CHEMBL1126175, “Synthesis and antibacterial activity of new tetracyclic quinolone antibacterials” (J Med Chem, 1992)
# What was measured:
# [1] = tested on: Escherichia coli; assay: In vitro antibacterial activity against Escherichia coli KC-14, Ec(K), (gram-negative); assay type: functional
# Outline: (§1)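 MIC by serial 2-fold agar dilution on Mueller–Hinton agar; inoculum about 10^6 CFU/mL; MIC taken as lowest concentration preventing visible growth after 18 h at 37 °C.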
# [2] = tested on: Enterococcus faecalis; assay: In vitro antibacterial activity against Enterococcus faecalis IID 682,[…],(gram-positive); assay type: functional; outline: as §1
# [3] = tested on: Enterococcus faecalis; assay: In vitro antibacterial activity against Enterococcus faecalis IID 682,Ef.([…]); assay type: functional; outline: as §1
# [4] = tested on: Pseudomonas aeruginosa; assay: In vitro antibacterial activity against Pseudomonas aeruginosa IFO 3445,Pa(I),(gram-negative); assay type: functional; outline: as §1
# [5] = tested on: Klebsiella pneumoniae; assay: In vitro antibacterial activity against klebsiella pneumoniae B54,Kp,(gram-negative); assay type: functional
# [6] = tested on: Staphylococcus aureus; assay: In vitro antibacterial activity against staphylococcus aureus IID 803,(gram-positive); assay type: functional; outline: as §1
# [7] = tested on: Staphylococcus epidermidis; assay: In vitro antibacterial activity against staphylococcus epidermidis IAM 1296, (gram-positive); assay type: functional; outline: as §1
# [8] = tested on: Pseudomonas aeruginosa; assay: In vitro antibacterial activity against Pseudomonas aeruginosa E-2,Pa(E),(gram-negative); assay type: functional; outline: as §1
# [9] = tested on: Staphylococcus aureus; assay: In vitro antibacterial activity against staphylococcus aureus FDA 209P JC-1,Sa(F)(gram-positive); assay type: functional; outline: as §1
# [10] = tested on: Escherichia coli; assay: In vitro antibacterial activity against Escherichia coli NIHJ JC-2,(gram-negative)
SMILES,MIC [1],MIC [2],MIC [3],MIC [4],MIC [5],MIC [6],MIC [7],MIC [8],MIC [9],MIC [10]
COc1c(F)cc2c(=O)c(C(=O)O)c3scc4n3c2c1OC4,0.78 µg/mL,6.25 µg/mL,6.25 µg/mL,3.13 µg/mL,0.2 µg/mL,0.2 µg/mL,0.39 µg/mL,6.25 µg/mL,0.2 µg/mL,–
O=C(O)c1c(=O)c2cc(F)c(N3C[C@H](O)[C@@H](O)C3)c3c2n2c(csc12)CO3,3.13 µg/mL,> 25 µg/mL,–,> 25 µg/mL,1.56 µg/mL,1.56 µg/mL,> 25 µg/mL,> 25 µg/mL,1.56 µg/mL,3.13 µg/mL
CN1CCN(c2c(F)cc3c(=O)c(S(=O)(=O)O)c4scc5n4c3c2OC5)CC1,> 100 µg/mL,> 100 µg/mL,–,> 100 µg/mL,> 100 µg/mL,> 100 µg/mL,> 100 µg/mL,> 100 µg/mL,> 100 µg/mL,> 100 µg/mL
CCn1cc(C(=O)O)c(=O)c2cc(F)c(N3CCNCC3)nc21 [ENOXACIN],0.2 µg/mL,3.13 µg/mL,–,1.56 µg/mL,0.1 µg/mL,0.78 µg/mL,3.13 µg/mL,1.56 µg/mL,0.78 µg/mL,0.2 µg/mL
CC(=O)NC1CCN(c2c(F)cc3c(=O)c(C(=O)O)c4scc5n4c3c2OC5)C1 (stereo not given),1.56 µg/mL,0.78 µg/mL,–,6.25 µg/mL,1.56 µg/mL,0.1 µg/mL,0.78 µg/mL,6.25 µg/mL,0.2 µg/mL,1.56 µg/mL
CC1CN(c2c(F)cc3c(=O)c(C(=O)O)c4scc5n4c3c2OC5)CCN1 (stereo not given),0.1 µg/mL,0.78 µg/mL,–,1.56 µg/mL,0.1 µg/mL,0.2 µg/mL,0.78 µg/mL,0.78 µg/mL,0.2 µg/mL,0.2 µg/mL
Cl.O=C(O)c1cn(C2CC2)c2cc(N3CCNCC3)c(F)cc2c1=O [CIPROFLOXACIN HYDROCHLORIDE],–,0.78 µg/mL,–,0.78 µg/mL,–,0.78 µg/mL,1.56 µg/mL,0.78 µg/mL,0.2 µg/mL,0.05 µg/mL
O=C(O)c1c(=O)c2cc(F)c(N3CCNCC3)c3c2n2c(csc12)CO3,0.1 µg/mL,0.78 µg/mL,–,0.78 µg/mL,0.05 µg/mL,0.39 µg/mL,1.56 µg/mL,0.78 µg/mL,0.39 µg/mL,0.1 µg/mL
CCNCC1CCN(c2c(F)cc3c(=O)c(C(=O)O)c4scc5n4c3c2OC5)C1 (stereo not given),0.39 µg/mL,0.39 µg/mL,–,25 µg/mL,0.39 µg/mL,0.2 µg/mL,0.1 µg/mL,3.13 µg/mL,0.2 µg/mL,–
C[C@@H]1CN(c2c(F)cc3c(=O)c(C(=O)O)c4scc5n4c3c2OC5)C[C@H](C)N1.Cl,0.1 µg/mL,0.78 µg/mL,–,3.13 µg/mL,0.39 µg/mL,0.2 µg/mL,0.39 µg/mL,3.13 µg/mL,0.2 µg/mL,0.2 µg/mL
CCn1cc(C(=O)O)c(=O)c2cc(F)c(N3CCNCC3)cc21 [NORFLOXACIN],0.2 µg/mL,1.56 µg/mL,–,1.56 µg/mL,0.1 µg/mL,1.56 µg/mL,3.13 µg/mL,1.56 µg/mL,0.39 µg/mL,0.2 µg/mL
O=C(O)c1c(=O)c2cc(F)c(N3CCCCC3)c3c2n2c(csc12)CO3,3.13 µg/mL,1.56 µg/mL,–,12.5 µg/mL,1.56 µg/mL,0.1 µg/mL,0.2 µg/mL,6.25 µg/mL,0.1 µg/mL,0.78 µg/mL
